Results on seven molecules are retold here after ChEMBL document CHEMBL4425160, “DABCO-catalyzed one-pot three component synthesis of dihydropyrano[3,2-c]chromene substituted quinazolines and their evaluation towards anticancer activity” (Bioorg Med Chem Lett, 2016).

Usually IC50 stands for the concentration needed to halve the response being measured.

The subject of experiment [1] is MDA-MB-231. The experiment in a line: Cytotoxicity against human MDA-MB-231 cells assessed as cell growth inhibition after 48 hrs by MTT assay. The format is functional, cell-based. Conditions: MDA-MB-231, 48 h. The procedure, abridged:
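Cells counted by trypan blue exclusion, seeded at 1×10^4 per well in DMEM with 10% FBS, and left 24 h. They were then exposed to a concentration series for 48 h at 37°C. Serum-free medium with MTT was added for 4 h, formazan was dissolved in DMSO, and A570 was read minus A690. IC50 was read from the 50% viability point versus DMSO+DMEM controls.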
(In general: Tetrazolium assays rely on reduction of a dye to a coloured formazan, in cell work by metabolically active cells.)

For experiment [2], the system named is MDA-MB-231. The experiment in a line: Cytotoxicity against human MDA-MB-231 cells assessed as cell growth inhibition at 50 uM after 48 hrs by MTT assay. The format is functional. Conditions: MDA-MB-231, 48 h, read-out: GI. The procedure, abridged:
(§1)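 MTT growth assay. 1×10^4 cells were seeded in DMEM with 10% FBS and incubated 24 h. Each compound was then applied at the stated single concentration for 48 h at 37°C, followed by MTT for 4 h. Formazan was solubilized in DMSO and absorbance read at 570 nm with 690 nm background subtraction. Inhibition is relative to control cells given DMSO+DMEM.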

In experiment [3] the test system is MDA-MB-231. The experiment in a line: Cytotoxicity against human MDA-MB-231 cells assessed as cell growth inhibition at 100 uM after 48 hrs by MTT assay. The format is functional. The settings on record: MDA-MB-231, 48 h, read-out: GI. The procedure, abridged:
as §1

Take `CCOC(=O)C1=C(N)Oc2c(c(=O)oc3c(Cl)cc(Cl)cc23)C1c1nc(OCc2ccccc2)c2ccccc2n1` (centres undefined): in the experiment on MDA-MB-231 [1], the IC50 is more than 100 µM.

Take `CCOC(=O)C1=C(N)Oc2c(c(=O)oc3cc(OC)c(Cl)cc23)C1c1nc(OCc2ccccc2)c2ccccc2n1` (centres undefined): the IC50 with MDA-MB-231 [1] is more than 100 µM.

For `CCOC(=O)C1=C(N)Oc2c(c(=O)oc3cc(OC)ccc23)C1c1nc(OCc2ccccc2)c2ccccc2n1` (centres undefined), in the experiment on MDA-MB-231 [1], the IC50 was more than 100 µM.

On to `CCOC(=O)C1=C(N)Oc2c(c(=O)oc3ccccc23)C1c1nc(OCc2ccccc2)c2ccccc2n1` (centres undefined), for which the IC50 in the experiment on MDA-MB-231 [1] was more than 100 µM.

For the molecule `CCOC(=O)C1=C(N)Oc2c(c(=O)oc3c(Br)cc(Cl)cc23)C1c1nc(OCc2ccccc2)c2ccccc2n1` (centres undefined), the inhibition of growth at 50 µM with MDA-MB-231 [2] was determined as 80%. For the same molecule, the inhibition of growth at 100 µM with MDA-MB-231 [3] is more than 95%. Besides, the IC50 in the experiment with MDA-MB-231 [1] amounted to 28.3 µM.

As for `CCOC(=O)C1=C(N)Oc2c(c(=O)oc3ccc(F)cc23)C1c1nc(OCc2ccccc2)c2ccccc2n1` (centres undefined), the IC50 in the experiment with MDA-MB-231 [1] was more than 100 µM.

Regarding `CCOC(=O)C1=C(N)Oc2c(c(=O)oc3cc(C)c(C)cc23)C1c1nc(OCc2ccccc2)c2ccccc2n1` (centres undefined), in the experiment with MDA-MB-231 [1], the IC50 is more than 100 µM.
